Read-outs that look alike come from different tables or passages of the source.
Assays:
[1] = Cytotoxicity in mock-infected Vero E6 cells; type: cell-based; settings: African green monkey
hPSC-CMs = assay: Electrophysiological characterization of hPSC-CMs; type: cell-based, human; settings: for repolarization: dofetilide 10 nM, E4031 30 nM
Cell viability assay [2] = type: cell-based; settings: human
Summary of the method: (§1)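 Cardiomyocytes were differentiated from H9 hESCs or CMC-hiPSC-011 hiPSCs (CHIR99021, then Wnt inhibitor C59; lactate selection days 10–15). They were exposed to graded drug concentrations (DMSO stocks) for 24 h or 48 h. Viability was read by MTS, absorbance 490 nm. CC50 came from four-parameter nonlinear regression. Mean ± SD of at least two independent experiments in triplicate.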

Cell viability assay [3] = type: cell-based; settings: human; remark: listed apart in the source
Summary of the method: as §1

SARS-CoV-2 [4] = assay: Image-based; type: cell-based, SARS-CoV-2 (hCoV/Korea/KCDC-03/2020); settings: Severe acute respiratory syndrome coronavirus 2, 48 h, MOI 2.5, 48 h post-infection
SARS-CoV-2 [5] = assay: CPE-based antiviral assay in Vero E6 cells; type: cell-based, SARS-CoV-2 (hCoV/Korea/KCDC-03/2020)
SARS-CoV-2 [6] = type: cell-based; settings: for reduction in SARS-CoV-2 titers: 33 μM
SARS-CoV-2 [7] = assay: RT-qPCR of intracellular SARS-CoV-2 RNA in hPSC-CMs; type: cell-based; settings: 0.3 μM and 1 μM
hERG currents = hERG currents (Homo sapiens, UniProt Q12809); assay: cell-based
[8] = hESC-CMs (human embryonic stem cell-derived cardiomyocytes)

hERG currents, sequence (Q12809 whole entry): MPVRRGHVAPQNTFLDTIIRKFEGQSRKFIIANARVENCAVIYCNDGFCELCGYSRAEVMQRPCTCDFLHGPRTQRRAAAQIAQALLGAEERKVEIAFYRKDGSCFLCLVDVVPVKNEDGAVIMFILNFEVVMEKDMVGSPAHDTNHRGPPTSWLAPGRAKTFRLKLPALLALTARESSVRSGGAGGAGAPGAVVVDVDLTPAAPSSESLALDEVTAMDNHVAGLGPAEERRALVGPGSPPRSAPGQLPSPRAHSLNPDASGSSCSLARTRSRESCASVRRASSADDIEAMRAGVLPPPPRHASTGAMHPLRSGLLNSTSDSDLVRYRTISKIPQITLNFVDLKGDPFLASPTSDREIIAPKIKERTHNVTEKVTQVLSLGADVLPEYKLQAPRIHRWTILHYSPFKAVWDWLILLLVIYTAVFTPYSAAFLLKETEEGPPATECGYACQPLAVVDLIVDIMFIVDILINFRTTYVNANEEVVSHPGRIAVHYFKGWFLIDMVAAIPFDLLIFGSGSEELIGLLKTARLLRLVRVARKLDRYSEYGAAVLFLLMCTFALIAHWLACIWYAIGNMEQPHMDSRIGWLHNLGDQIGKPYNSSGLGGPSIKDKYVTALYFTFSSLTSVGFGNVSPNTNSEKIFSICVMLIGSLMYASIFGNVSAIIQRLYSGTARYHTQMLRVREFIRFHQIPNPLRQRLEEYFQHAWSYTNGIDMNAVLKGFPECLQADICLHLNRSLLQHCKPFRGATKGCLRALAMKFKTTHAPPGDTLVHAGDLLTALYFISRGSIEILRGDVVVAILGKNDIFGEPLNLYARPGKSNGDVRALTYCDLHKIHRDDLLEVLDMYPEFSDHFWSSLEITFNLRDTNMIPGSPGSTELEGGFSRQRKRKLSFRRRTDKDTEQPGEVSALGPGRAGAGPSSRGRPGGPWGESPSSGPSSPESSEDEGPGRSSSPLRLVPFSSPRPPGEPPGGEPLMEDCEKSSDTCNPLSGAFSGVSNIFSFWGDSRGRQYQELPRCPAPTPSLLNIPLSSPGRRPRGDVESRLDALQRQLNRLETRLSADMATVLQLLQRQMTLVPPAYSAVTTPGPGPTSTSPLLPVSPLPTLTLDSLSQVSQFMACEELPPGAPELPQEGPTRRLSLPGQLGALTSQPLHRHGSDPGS

Structure (SMILES): CCN(CCO)CCCC(C)Nc1ccnc2cc(Cl)ccc12 (centres unmarked) [Hydroxychloroquine, hydroxychloroquine]
- CC50 at 72 h [1]: 76.1 µM

Structure (SMILES): CC(C)NCC(O)c1ccc(O)c(O)c1 (centres unmarked) [isoprenaline]
- rate of AP (hPSC-CMs; 100 nM): substantially increased

Structure (SMILES): CCC(CC)COC(=O)[C@H](C)N[P@](=O)(OC[C@H]1O[C@@](C#N)(c2ccc3c(N)ncnn23)[C@H](O)[C@@H]1O)Oc1ccccc1 [Remdesivir]
- CC50 at 24 h (Cell viability assay [2]): 39.4 µM
- CC50 at 48 h (Cell viability assay [2]): 15.6 µM
- CC50 at 72 h [1]: > 100 µM
- CC50 at 24 h (Cell viability assay [3]; [8]): 17.7 µM
- CC50 at 48 h (Cell viability assay [3]; [8]): 10.2 µM
- CC50 (Cell viability assay [3]; hPSC-CMs (hESC-CMs and hiPSC-CMs)): 10.2 to 39.4 µM
- EC50 (SARS-CoV-2 [4]; hESC-CMs): 0.6 µM
- EC90 (SARS-CoV-2 [4]; hESC-CMs): 1.3 µM
- EC50 (SARS-CoV-2 [4]; hiPSC-CMs): 0.2 µM
- EC90 (SARS-CoV-2 [4]; hiPSC-CMs): 0.33 µM
- selectivity index (SI) (SARS-CoV-2 [5]; CC50/EC50): > 50
- viral particle production (SARS-CoV-2 [6]; hESC-CMs and hiPSC-CMs, 0.3 μM and 1 μM remdesivir): Complete suppression
- reduction of viral titer (SARS-CoV-2 [6]; hPSC-CMs, 0.1 μM): minimal reduction
- intracellular viral mRNA synthesis (SARS-CoV-2 [7]): complete inhibition
- concentration that reduced Na+ peak amplitudes and spontaneous beating rates, followed by complete cessation of spontaneous beating (hiPSC-CMs; 30 min exposure): ≥ 30 µM
- field potential duration (FPD) (hiPSC-CMs; 30 min exposure): dose-dependent prolongations of FPD
- Early afterdepolarizations (EADs) and delayed afterdepolarizations (DADs) (hiPSC-CMs; data not shown): not detected
- IC50 (hERG currents): > 100 µM

Structure (SMILES): CCN(CC)CCCC(C)Nc1ccnc2cc(Cl)ccc12 (centres unmarked) [Chloroquine]
- CC50 at 72 h [1]: > 100 µM
- CC50 at 48 h (Cell viability assay [3]; [8]): 84.9 µM
- EC50 (SARS-CoV-2 [4]; hESC-CMs): 27.9 µM
- EC90 (SARS-CoV-2 [4]; hESC-CMs): > 84.9 µM
- EC50 (SARS-CoV-2 [4]; hiPSC-CMs): 12.1 µM
- EC90 (SARS-CoV-2 [4]; hiPSC-CMs): 24.1 µM
- infectious viral particle production (SARS-CoV-2 [6]; hESC-CMs and hiPSC-CMs, highest tested concentration): complete suppression
- reduction in SARS-CoV-2 titers (SARS-CoV-2 [6]; hESC-CMs): 2.3 log10 PFU/ml
- effect on viral titers (SARS-CoV-2 [6]; hPSC-CMs, 11 μM): did not affect
- reduction in SARS-CoV-2 titers (SARS-CoV-2 [6]; hiPSC-CMs): 0.3 log10 PFU/ml
- Na+ peak amplitude and T-wave (hiPSC-CMs; 30 min exposure): pronounced reduction of Na^+ peak amplitude and T-wave flattening
- field potential duration (FPD) (hiPSC-CMs; 30 min exposure): increased the field potential duration (FPD) of hiPSC-CMs in a dose-dependent manner

Structure (SMILES): CN(CCOc1ccc(NS(C)(=O)=O)cc1)CCc1ccc(NS(C)(=O)=O)cc1 [dofetilide]
- repolarization (hPSC-CMs): significantly delayed

Structure (SMILES): NC(=O)c1nc(F)c[nH]c1=O [Favipiravir (T-705), favipiravir]
- in vitro antiviral activity against SARS-CoV-2 (SARS-CoV-2 [5]): no apparent in vitro antiviral activity

Structure (SMILES): Cc1cccc(CCN2CCC(C(=O)c3ccc(NS(C)(=O)=O)cc3)CC2)n1 [E4031]
- repolarization (hPSC-CMs): significantly delayed

Source: PMC7571425 (Antiviral Research, 2020)
